Measurements taken from ChEMBL document CHEMBL1139591, “Synthesis and antibacterial activity of dihydro-1,2-oxazine and 2-pyrazoline oxazolidinones: novel analogs of linezolid” (2005).
In brackets after ≈: the same amount, converted by molar mass.

How the values were obtained:
Assay type in all cases: functional
Enterococcus faecium = assay: Minimum inhibitory concentration against Enterococcus faecium A24885
Procedure, shortened: (§1)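 Broth microdilution per NCCLS guidance in Mueller-Hinton medium; final inoculum about 5×10^5 cfu/mL; plates incubated 18 h at 35 °C in ambient air. MIC taken as the lowest drug concentration preventing visible growth, in µg/mL.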

Streptococcus pneumoniae = assay: Minimum inhibitory concentration against Streptococcus pneumoniae A9585
Procedure, shortened: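 Broth microdilution following NCCLS recommendations, using Todd Hewitt broth for streptococci; final inoculum approx. 5×10^5 cfu/mL; incubation 35 °C for 18 h in 5% CO₂. MIC read as the lowest drug concentration preventing growth, µg/mL.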

Staphylococcus aureus [1] = assay: Minimum inhibitory concentration against Staphylococcus aureus A15090
Procedure, shortened: (§2)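 Broth microdilution per NCCLS guidance in Mueller-Hinton medium. Final inoculum about 5×10^5 cfu/mL. Plates incubated at 35 °C for 18 h in ambient air. MIC taken as the lowest drug concentration that prevented visible growth.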

Enterococcus faecalis = assay: Minimum inhibitory concentration against Enterococcus faecalis A20688; procedure, shortened: as §1
Staphylococcus aureus [2] = assay: Minimum inhibitory concentration against homogeneously methicillin-resistant Staphylococcus aureus A27223; procedure, shortened: as §2
Staphylococcus aureus [3] = assay: Minimum inhibitory concentration against heterogeneously methicillin-resistant Staphylococcus aureus A27218; procedure, shortened: as §2
Staphylococcus aureus [4] = assay: Minimum inhibitory concentration against homogeneously methicillin-resistant Staphylococcus aureus A27223 in the presence of 50% calf serum
Procedure, shortened: (§3)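 Broth microdilution per NCCLS guidance in Mueller-Hinton medium supplemented with 50% calf serum. Final inoculum about 5×10^5 cfu/mL. Incubated at 35 °C for 18 h in ambient air. MIC read as the lowest drug concentration that prevented visible growth.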

Staphylococcus aureus [5] = assay: Minimum inhibitory concentration against heterogeneously methicillin-resistant Staphylococcus aureus A27218 in the presence of 50% calf serum; procedure, shortened: as §3
Staphylococcus aureus [6] = assay: Minimum inhibitory concentration against Staphylococcus aureus A15090 in the presence of 50% calf serum; procedure, shortened: as §3

Compound	MIC (Enterococcus faecium)	MIC (Streptococcus pneumoniae)	MIC (Staphylococcus aureus [1])	MIC (Enterococcus faecalis)	MIC (Staphylococcus aureus [2])	MIC (Staphylococcus aureus [3])	MIC (Staphylococcus aureus [4])	MIC (Staphylococcus aureus [5])	MIC (Staphylococcus aureus [6])
CC(=O)NC[C@H]1CN(c2ccc(NO)cc2)C(=O)O1	4 µg/mL (≈ 15.1 µM)	4 µg/mL (≈ 15.1 µM)	0.5 µg/mL (≈ 1.88 µM)	8 µg/mL (≈ 30.2 µM)	2 µg/mL (≈ 7.54 µM)	4 µg/mL (≈ 15.1 µM)	–	–	–
CC(=O)NC[C@H]1CN(c2ccc(N3CC(C)=C(C)CO3)cc2)C(=O)O1	8 µg/mL (≈ 23.2 µM)	8 µg/mL (≈ 23.2 µM)	4 µg/mL (≈ 11.6 µM)	16 µg/mL (≈ 46.3 µM)	4 µg/mL (≈ 11.6 µM)	8 µg/mL (≈ 23.2 µM)	–	–	–
CC(=O)NC[C@H]1CN(c2ccc(N3CC=CCO3)cc2)C(=O)O1	2 µg/mL (≈ 6.3 µM)	2 µg/mL (≈ 6.3 µM)	1 µg/mL (≈ 3.15 µM)	4 µg/mL (≈ 12.6 µM)	1 µg/mL (≈ 3.15 µM)	2 µg/mL (≈ 6.3 µM)	1 µg/mL	2 µg/mL	1 µg/mL
CC(=O)NC[C@H]1CN(c2ccc(N=O)cc2)C(=O)O1	2 µg/mL (≈ 7.6 µM)	1 µg/mL (≈ 3.8 µM)	2 µg/mL (≈ 7.6 µM)	4 µg/mL (≈ 15.2 µM)	1 µg/mL (≈ 3.8 µM)	2 µg/mL (≈ 7.6 µM)	–	–	–
CC(=O)NC[C@H]1CN(c2ccc(N3OC4C=CC3CC4)cc2)C(=O)O1 (stereo not given in full)	16 µg/mL (≈ 46.6 µM)	16 µg/mL (≈ 46.6 µM)	16 µg/mL (≈ 46.6 µM)	32 µg/mL (≈ 93.2 µM)	4 µg/mL (≈ 11.6 µM)	8 µg/mL (≈ 23.3 µM)	–	–	–
CC(=O)NC[C@H]1CN(c2ccc(N3CCC=N3)c(F)c2)C(=O)O1	4 µg/mL (≈ 12.5 µM)	1 µg/mL (≈ 3.12 µM)	1 µg/mL (≈ 3.12 µM)	2 µg/mL (≈ 6.24 µM)	1 µg/mL (≈ 3.12 µM)	1 µg/mL (≈ 3.12 µM)	1 µg/mL	1 µg/mL	1 µg/mL
CC(=O)NC[C@H]1CN(c2ccc(N3CCN(C(=O)CO)CC3)c(F)c2)C(=O)O1 [EPEREZOLID]	2 µg/mL (≈ 5.07 µM)	0.5 µg/mL (≈ 1.27 µM)	1 µg/mL (≈ 2.54 µM)	2 µg/mL (≈ 5.07 µM)	1 µg/mL (≈ 2.54 µM)	1 µg/mL (≈ 2.54 µM)	–	–	–
CC(=O)NC[C@H]1CN(c2ccc([N+](=O)[O-])c(F)c2)C(=O)O1	> 128 µg/mL	64 µg/mL (≈ 215 µM)	> 128 µg/mL	> 128 µg/mL	128 µg/mL (≈ 431 µM)	128 µg/mL (≈ 431 µM)	–	–	–
CC(=O)NC[C@H]1CN(c2ccc(N)cc2)C(=O)O1	128 µg/mL (≈ 513 µM)	16 µg/mL (≈ 64.2 µM)	16 µg/mL (≈ 64.2 µM)	128 µg/mL (≈ 513 µM)	64 µg/mL (≈ 257 µM)	128 µg/mL (≈ 513 µM)	–	–	–
CC(=O)NC[C@H]1CN(c2ccc(N3CCCCN3C(C)=O)c(F)c2)C(=O)O1	32 µg/mL (≈ 84.6 µM)	4 µg/mL (≈ 10.6 µM)	32 µg/mL (≈ 84.6 µM)	32 µg/mL (≈ 84.6 µM)	16 µg/mL (≈ 42.3 µM)	32 µg/mL (≈ 84.6 µM)	–	–	–
CC(=O)NC[C@H]1CN(c2ccc([N+](=O)[O-])cc2)C(=O)O1	4 µg/mL (≈ 14.3 µM)	2 µg/mL (≈ 7.16 µM)	0.5 µg/mL (≈ 1.79 µM)	4 µg/mL (≈ 14.3 µM)	1 µg/mL (≈ 3.58 µM)	2 µg/mL (≈ 7.16 µM)	–	–	–
CC(=O)NC[C@H]1CN(c2ccc(N3CCOCC3)c(F)c2)C(=O)O1 [LINEZOLID]	2 µg/mL (≈ 5.93 µM)	–	1 µg/mL (≈ 2.96 µM)	–	–	–	–	–	–
CC(=O)NC[C@H]1CN(c2ccc(N3CCCN3C(C)=O)c(F)c2)C(=O)O1	32 µg/mL (≈ 87.8 µM)	0.5 µg/mL (≈ 1.37 µM)	32 µg/mL (≈ 87.8 µM)	32 µg/mL (≈ 87.8 µM)	16 µg/mL (≈ 43.9 µM)	32 µg/mL (≈ 87.8 µM)	–	–	–
